Laboratory results reported in ChEMBL document CHEMBL4130515, “Identification of Privileged Antichlamydial Natural Products by a Ligand-Based Strategy” (J Nat Prod, 2017).
In brackets after ≈: the same amount, converted by molar mass. Counter-ions that a name gives are not always drawn.

How the values were obtained:
[1] = system: Chlamydia pneumoniae; assay: Antichlamydial activity against Chlamydia pneumoniae K7 infected in HL cells after 70 hrs by fluorescent microscopic analysis; type: functional, organism-based; details: for IC50: K7, HL, 70 h; for MIC90: K7, 70 h
Method in brief: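 HL cells grown to confluence, infected with C. pneumoniae K7 at MOI 0.3 in medium with 1 μg/mL cycloheximide, centrifuged 500 rpm 1 h, then 37 °C 1 h. At 2 h, inoculum replaced by cycloheximide medium with compound at 12 concentrations from 1 nM to 100 μM. Incubated 70 h at 37 °C, stained, and inclusions counted by fluorescence microscopy. Three runs; IC50 from variable-slope sigmoidal fit. Azithromycin 20 nM as positive control.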

[2] = system: Chlamydia pneumoniae; assay: Antichlamydial activity against Chlamydia pneumoniae K7 infected in HL cells assessed as chlamydial inhibition at 50 uM after 70 hrs by fluorescent microscopic analysis; type: functional
Method in brief: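 Confluent HL cells infected with C. pneumoniae K7 at MOI 0.3 in medium with 1 μg/mL cycloheximide, centrifuged 500 rpm 1 h, then held at 37 °C for 1 h. At 2 h, compound added at 50 μM or DMSO vehicle. After 70 h at 37 °C, inclusions stained and counted in four fields per coverslip under a fluorescence microscope (20×). Inhibition % is relative to mean vehicle counts.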

[3] = Cytotoxicity against human HL cells assessed as cell viability at 50 uM after 72 hrs by resazurin dye based fluorescence assay relative to control; details: HL cells, read-out: Activity
Method in brief: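 HL cells grown overnight to confluence, then exposed to compound at 50 μM for 72 h at 37 °C, four parallel replicates. Read-out after 2 h with 20 μM resazurin in PBS, fluorescence at 570/590 nm (ex/em). Viability % is relative to cells in 0.25% DMSO medium. Usnic acid 50 μM as positive control.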

| SMILES | IC50 [1] [µM] | inhibition at 50 µM [2] [%] | viability at 72 h, 50 µM [3] [%] | MIC90 [1] [µM] |
| --- | --- | --- | --- | --- |
| CC(=O)N[C@H]1CN2CC[C@H](O)[C@@H]2[C@@H](O)[C@@H]1O | 67.2 | 59.8 | 86.6 | – |
| CCOC(=O)Oc1c(OC)cc(C(=O)O[C@H]2C[C@H]3CN4CCc5c([nH]c6cc(OC)ccc56)[C@@H]4C[C@H]3[C@@H](C(=O)OC)[C@@H]2OC)cc1OC | – | – | 67.6 | – |
| C[C@@H]1C[C@H]2CC[C@H](O2)[C@H](C)C(=O)O[C@@H](C)C[C@@H]2CC[C@@H](O2)[C@@H](C)C(=O)O[C@H](C)C[C@H]2CC[C@H](O2)[C@H](C)C(=O)O[C@@H](C)C[C@@H]2CC[C@@H](O2)[C@@H](C)C(=O)O1 | – | – | 23.7 | – |
| C=C[C@](C)(O)CC[C@H]1C(=C)CC[C@H]2C(C)(C)CCC[C@]12C | 35.5 | 60 | 88.6 | – |
| CCC1=CC2CN3CCc4c([nH]c5ccccc45)[C@@](C(=O)OC)(C2)C13 | 52.6 | 68.1 | 88.9 | – |
| COc1c(O)c2c(=O)cc(OC)c3c4c(OC)cc(=O)c5c(O)c(OC)c6c(c(c1CC(C)(O)C6C(C)=O)c23)c54 (configuration not stated) | – | – | -0.3 | – |
| O=c1cc(-c2ccccc2)oc2cc(O)ccc12 [7-HYDROXYFLAVONE] | – | – | 71.1 | – |
| O=C1c2c(O)cc(O)cc2O[C@H](c2ccc(O)c(O)c2)[C@H]1O [(+)-TAXIFOLIN] | – | 13.4 | 95.2 | – |
| C=C1CC[C@H]2O[C@]2(C)CC[C@@H]2[C@@H]1CC2(C)C [(-)-CARYOPHYLLENE OXIDE] | – | 35.7 | 107 | – |
| Oc1cc(O)c2c(c1)O[C@H](c1ccc(O)c(O)c1)[C@H](O)C2 [(-)-EPICATECHIN] | – | 41.7 | 93.4 | – |
| C[C@@]1(CO)[C@H](O)CC[C@@]2(C)[C@H]1CC[C@H]1C[C@@H]3C[C@@]12CC[C@]3(O)CO [APHIDICOLIN] | – | -3.8 | 92.3 | – |
| O=c1cc(-c2ccc(O)cc2)oc2cc(O[C@@H]3O[C@H](CO)[C@@H](O)[C@H](O)[C@H]3O)cc(O)c12 [APIGETRIN] | – | – | 48.1 | – |
| c1cc2c(cc1[C@H]1OC[C@H]3[C@@H]1CO[C@H]3c1ccc3c(c1)OCO3)OCO2 [ASARININ] | – | – | 57.1 | – |
| CC(=O)O[C@H]1C(=O)[C@@]2(C)[C@H]([C@H](OC(=O)c3ccccc3)[C@]3(O)C[C@H](O)C(C)=C1C3(C)C)[C@]1(OC(C)=O)CO[C@@H]1C[C@@H]2O [BACCATIN III] | – | – | 34.6 | – |
| O=C(/C=C/c1ccc(O)c(O)c1)OCCc1ccccc1 [CAFFEIC ACID PHENETHYL ESTER] | – | – | 46 | – |
| C/C=C(/C)C(=O)O[C@H]1CC[C@@]2(C)[C@@H]3CC[C@H]4[C@]5(O)C[C@H](O)[C@@]6(O)[C@@H](CN7C[C@@H](C)CC[C@H]7[C@@]6(C)O)[C@]5(O)C[C@@]42O[C@]13O [CEVADINE] | – | 39 | 98.6 | – |
| CO[C@H]1[C@@H](O)[C@@H](C)O[C@H](O[C@H]2[C@H](Oc3cccc4c(O)c5c(=O)oc6ccc(C)c7c(=O)oc(c34)c5c67)O[C@H](C)[C@H](O)[C@@H]2O)[C@@H]1O [CHARTREUSIN] | – | – | 4 | – |
| CC(=O)O[C@H]1[C@H]2O[C@]23[C@@H]2CC[C@@H]4C[C@@H](O)CC[C@]4(C)[C@H]2CC[C@]3(C)[C@H]1c1ccc(=O)oc1 [CINOBUFAGIN] | – | – | 0.2 | – |
| COc1ccc(C(=O)OC2C[C@H]3CC[C@H](C2)N3C)cc1OC (some centres not stated) [CONVOLVAMINE HYDROCHLORIDE] | – | 21.1 | 78.8 | – |
| O=c1oc2cc(O)ccc2c2oc3cc(O)ccc3c12 [COUMESTROL] | – | 0 | 96.3 | – |
| C[C@@H]1C[C@@H]([C@H](O)CC2CC(=O)NC(=O)C2)C(=O)[C@@H](C)C1 [CYCLOHEXIMIDE] | – | – | 66.4 | – |
| COc1cc2c(cc1OC)[C@@H]1C(=O)c3ccc4c(c3O[C@@H]1CO2)C=CC(C)(C)O4 [DEGUELIN] | – | – | 21.6 | – |
| CC1=CC(=O)C2=C(C)CC[C@@H]3[C@H](OC(=O)[C@H]3C)[C@@H]12 [DESACETOXYMATRICARIN] | – | 30.1 | 93.9 | – |
| COc1cc(/C=C/c2ccccc2)oc(=O)c1 [DESMETHOXYYANGONIN] | – | 35.7 | 89.8 | – |
| C[C@H]1O[C@@H](O[C@H]2[C@@H](O)C[C@H](O[C@H]3[C@@H](O)C[C@H](O[C@H]4CC[C@@]5(C)[C@H](CC[C@@H]6[C@@H]5CC[C@]5(C)[C@@H](C7=CC(=O)OC7)CC[C@]65O)C4)O[C@@H]3C)O[C@@H]2C)C[C@H](O)[C@@H]1O [DIGITOXIN] | – | – | 0.1 | – |
| CC(C)[C@@]1(NC(=O)[C@@H]2C[C@@H]3c4cccc5[nH]cc(c45)C[C@H]3N(C)C2)O[C@@]2(O)[C@@H]3CCCN3C(=O)[C@H](Cc3ccccc3)N2C1=O [DIHYDROERGOCRISTINE MESYLATE] | – | – | 2.7 | – |

| SMILES | IC50 [1] [µM] | inhibition at 50 µM [2] [%] | viability at 72 h, 50 µM [3] [%] | MIC90 [1] [µM] |
| --- | --- | --- | --- | --- |
| CC(C)=CCC[C@](C)(O)[C@H]1CC[C@]2(C)[C@@H]1CC[C@@H]1[C@@]3(C)CCC(=O)C(C)(C)[C@@H]3CC[C@]12C [DIPTEROCARPOL] | – | – | 32.1 | – |
| C[C@@H]1O[C@@H](OC[C@H]2O[C@@H](Oc3cc(O)c4c(c3)O[C@H](c3ccc(O)c(O)c3)CC4=O)[C@H](O)[C@@H](O)[C@@H]2O)[C@H](O)[C@H](O)[C@H]1O [ERIOCITRIN] | – | 8.6 | 75.2 | – |
| O=C1C[C@@H](c2ccc(O)c(O)c2)Oc2c1ccc(O[C@@H]1O[C@H](CO)[C@@H](O)[C@H](O)[C@H]1O)c2O [FLAVANOMAREIN] | – | 22.1 | 82.6 | – |
| Cc1cc2c(C(C)C)c(O)c(O)c(C=O)c2c(O)c1-c1c(C)cc2c(C(C)C)c(O)c(O)c(C=O)c2c1O [GOSSYPOL] | – | – | 0.1 | – |
| Cn1c(-c2ccc3c(c2)OCO3)cc(=O)c2ccccc21 [GRAVEOLINE] | – | 5.3 | 100 | – |
| COc1ccc2c(c1)[nH]c1c(C)nccc12 [HARMINE HYDROCHLORIDE] | – | 26 | 87.3 | – |
| COc1ccc([C@@H]2CC(=O)c3c(O)cc(O[C@@H]4O[C@H](CO[C@@H]5O[C@@H](C)[C@H](O)[C@@H](O)[C@H]5O)[C@@H](O)[C@H](O)[C@H]4O)cc3O2)cc1O [HESPERIDIN] | – | 26.8 | 101 | – |
| C=CCc1ccc(O)c(-c2ccc(O)c(CC=C)c2)c1 [HONOKIOL] | – | – | 8.8 | – |
| O=C1Nc2ccccc2/C1=C1/Nc2ccccc2C1=O [INDIRUBIN] | – | 2 | 92.5 | – |
| O=c1c(O[C@@H]2O[C@H](CO)[C@@H](O)[C@H](O)[C@H]2O)c(-c2ccc(O)c(O)c2)oc2cc(O)cc(O)c12 [ISOQUERCETIN] | – | 38 | 95.8 | – |
| CC1=C2C(=O)[C@H]3[C@@H](CC=C4C[C@@H](O)CC[C@@]43C)[C@@H]2CC[C@]12O[C@@H]1C[C@H](C)CN[C@H]1[C@H]2C [JERVINE] | 25.6 | 74.8 | 89.3 | – |
| CN1CCc2cc(O)c(O)cc2C1Cc1ccc(O)c(O)c1 (configuration not stated) [LAUDANOSOLINE HYDROBROMIDE] | – | – | 72.8 | – |
| OC[C@@H]1CCCN2CCCC[C@H]12 [LUPININE] | – | 28.2 | 98.7 | – |
| COc1c(C)c2c(c(O)c1C/C=C(\C)CCC(=O)O)C(=O)OC2 [MYCOPHENOLIC ACID] | 0.31 | 98 | 86.6 | 1 (≈ 0.32 µg/mL) |
| CCn1cc(C(=O)O)c(=O)c2ccc(C)nc21 [NALIDIXIC ACID] | – | – | 15.8 | – |
| C[C@@H]1C/C=C/C=C/C=C/C=C/[C@H](O[C@@H]2O[C@H](C)[C@@H](O)[C@H](N)[C@@H]2O)C[C@@H]2O[C@](O)(C[C@@H](O)C[C@H]3O[C@@H]3/C=C/C(=O)O1)C[C@H](O)[C@H]2C(=O)O [NATAMYCIN] | – | – | 67.1 | – |
| CC1COc2c(N3CCN(C)CC3)c(F)cc3c(=O)c(C(=O)O)cn1c23 (configuration not stated) [OFLOXACIN] | – | – | – | 1.38 (≈ 0.499 µg/mL) |
| CC1(C)CC[C@]2(C(=O)O)CC[C@]3(C)C(=CC[C@@H]4[C@@]5(C)CC[C@H](O)C(C)(C)[C@@H]5CC[C@]43C)[C@@H]2C1 [OLEANOLIC_ACID] | – | – | 36.3 | – |
| C=C1C(=O)[C@]23[C@H](O)[C@H]1CC[C@H]2[C@@]12CO[C@]3(O)[C@@H](O)[C@@H]1C(C)(C)CC[C@@H]2O [ORIDONIN] | – | – | 0 | – |
| C[C@]1(C(=O)O)CCC[C@]2(C)c3cc(O)ccc3CC[C@@H]12 [PODOCARIC ACID] | – | – | 27.9 | – |
| CCCCC[C@H](O)/C=C/C1=C(CCCCCCC(=O)O)C(=O)CC1 [PROSTAGLANDIN B1] | – | 39.8 | 109 | – |
| C[C@@H]1C[C@H]2O[C@@H]2/C=C\C=C\C(=O)Cc2c(Cl)c(O)cc(O)c2C(=O)O1 [RADICICOL] | – | – | 0.6 | – |
| CN1CCc2cc3c(c4c2[C@H]1Cc1ccccc1-4)OCO3 [REMERINE HYDROCHLORIDE] | – | – | 45.2 | – |
| c1ccc2c3c([nH]c2c1)CNCC3 [TRYPTOLINE] | – | 4.9 | 84.8 | – |
| O[C@H]1CCN2Cc3ccccc3N=C12 [VASICINE] | – | -1.4 | 102 | – |
